Results reported in PMC6363535 (Journal of pharmaceutical and biomedical analysis, 2018).
Converted amounts (≈) assume the structure as drawn.

Key:
[1] = tested on: mAb 2G11G4; assay: indirect competitive ELISA; assay type: binding, mouse; details: for Cross reactivity: (IC50 of dihydroartemisinin/IC50 of the other compound) × 100; for IC50: icELISA, mAb 2G11G4, coating antigen 9-O-succinyldihydroartemisinin-OVA
[2] = general statement, no reference given; cited from earlier work
[3] = tested on: mAb 2G11G4; assay: colloidal gold-based lateral flow immunoassay; assay type: binding, mouse; details: for dipstick cross-reaction: drug concentration less than 100 ng/mL; for dipstick test line: standards at 100 ng/mL; for dipstick inhibition: standards at 500 ng/mL
In short: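 Anti-DHA mAb adsorbed onto 30 nm colloidal gold at pH 7.8, blocked with BSA, pelleted and resuspended in 0.01 M PBS pH 7.0. Gold-mAb was used at 30 μg/mL. Capture lines on nitrocellulose were 9-O-succinyl-DHA-BSA (1 mg/mL, test) and goat anti-mouse IgG (0.4 mg/mL, control), 5 mm apart. Aqueous DHA standards were 0–100 ng/mL. Indicator range is the lowest concentration at which the test line disappears visually.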

[4] = tested on: mAb 3D82G7; details: cited from earlier work
[5] = tested on: artemisinin antibody developed earlier; details: cited from earlier work
[6] = time course of DHA degradation in malaria culture, measured by icELISA; assay type: in vitro ADME, Plasmodium falciparum
[7] = buffer solution (pH=7.4); cited from earlier work

SMILES	Cross reactivity [1]	IC50 [1]	dipstick cross-reaction [3]	dipstick test line [3]	dipstick inhibition [3]	further results
CCN(CC)Cc1cc(Nc2ccnc3cc(Cl)ccc23)ccc1O [Amodiaquine]	<0.02%	>20 µg/mL	–	–	–	–
CO[C@H]1O[C@@H]2O[C@@]3(C)CC[C@H]4[C@H](C)CC[C@@H]([C@H]1C)[C@@]24OO3 [Artemether]	<0.02%	>20 µg/mL	did not cross-react	showed obvious color	no inhibition	water solubility [2]: poor water solubility
C[C@@H]1CC[C@H]2[C@@H](C)C(=O)O[C@@H]3O[C@@]4(C)CC[C@@H]1[C@]32OO4 [Artemisinin]	52.3%	0.00222 µg/mL (≈ 0.00786 µM)	did not cross-react	showed obvious color	different degrees of inhibition	water solubility [2]: poor water solubility
C[C@H]1[C@H](OC(=O)CCC(=O)O)O[C@@H]2O[C@@]3(C)CC[C@H]4[C@H](C)CC[C@@H]1[C@@]24OO3 [Artesunate]	1.6%	0.0704 µg/mL (≈ 0.183 µM)	did not cross-react	showed obvious color	different degrees of inhibition	cross-reactivity [4]: 460%; Cross reactivity ([1]; listed as artesunate): low or no cross reactivity; cross-reactivity [5]: 650%
CCN(CC)CCCC(C)Nc1ccnc2cc(Cl)ccc12 (stereo not drawn) [Chloroquine]	–	>20 µg/mL	–	–	–	–
C[C@H]1[C@@H](O)O[C@@H]2O[C@@]3(C)CC[C@H]4[C@H](C)CC[C@@H]1[C@@]24OO3 [Dihydroartemisinin]	100%	0.00116 µg/mL (≈ 0.00408 µM)	–	–	–	half-life at 200 nM ([6]; Plasmodium falciparum): 3.64 ± 0.48 h; half-life at 200 nM ([6]; culture medium only (no cells)): 5.56 ± 0.87 h; DHA concentration after 12 h of incubation ([6]; parasite culture at 5% parasitemia, starting concentration 200 nM): < 4 nM; half-life at 200 nM ([6]; red blood cells in culture medium at 5% hematocrit): 4.55 ± 0.69 h; half-life [7]: 5.5 h; working range (IC20 – IC80) ([1]; DHA concentration causing 20–80% inhibition of the signal): 0.00026 to 0.00487 µg/mL; indicator range (lowest concentration at which the test line was not visible) ([3]; dipstick, serially diluted standard DHA): 50 to 100 ng/mL
CCCCN(CCCC)CC(O)c1cc(Cl)cc2c1-c1ccc(Cl)cc1/C2=C/c1ccc(Cl)cc1 (stereo not drawn) [Lumefantrine]	<0.02%	>20 µg/mL	–	–	–	–
Clc1ccc2c(N3CCN(CCCN4CCN(c5ccnc6cc(Cl)ccc56)CC4)CC3)ccnc2c1 [Piperaquine]	<0.02%	>20 µg/mL	–	–	–	–
